Data: ChEMBL document CHEMBL4340510, “Design, synthesis, and biological evaluation of truncated deguelin derivatives as Hsp90 inhibitors” (Eur J Med Chem, 2019)

Key:
[1] = system: NCI-H1299; assay: Antiproliferative activity against human NCI-H1299 cells assessed as inhibition of cell growth at 1 uM after 72 hrs by MTT assay relative to control; assay type: functional; conditions: NCI-H1299, 72 h, read-out: GI
Outline: (§1)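 Cells in RPMI 1640 are seeded at 4,000 cells/well and held 24 h at 37 °C, 5% CO2. Medium is replaced with compound-containing medium (DMSO ≤0.25%) for 72 h at 37 °C. MTT read-out by absorbance at 570 nm. Quadruplicate wells, repeated three times; values are means of three independent experiments.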

[2] = system: NCI-H1299; assay: Antiproliferative activity against human NCI-H1299 cells assessed as inhibition of cell growth at 0.1 uM after 72 hrs by MTT assay relative to control; assay type: functional; conditions: NCI-H1299, 72 h, read-out: GI; outline: as §1
[3] = system: NCI-H1299; assay: Antiproliferative activity against human NCI-H1299 cells assessed as inhibition of cell growth at 10 uM after 72 hrs by MTT assay relative to control; assay type: functional; conditions: NCI-H1299, 72 h, read-out: GI; outline: as §1
[4] = system: MCF7; assay: Antiproliferative activity against human MCF7 cells after 72 hrs by MTT assay; assay type: functional, cell-based; conditions: MCF7, 72 h; outline: as §1
[5] = system: NCI-H1299; assay: Antiproliferative activity against human NCI-H1299 cells after 72 hrs by MTT assay; assay type: functional, cell-based; conditions: NCI-H1299, 72 h; outline: as §1
[6] = target: Heat shock protein HSP 90-alpha (Homo sapiens, UniProt P07900); assay: Inhibition of FITC-geldanamycin binding to recombinant human full-length C-terminal His-tagged HSP90alpha […] (1 to 732 residues) expressed in Escherichia coli after 1 hr by fluorescence polarization assay
[7] = system: A549; assay: Antiproliferative activity against human A549 cells after 72 hrs by MTT assay; assay type: functional, cell-based; conditions: A549, 72 h; outline: as §1

| Compound | inhibition of growth at 1 µM [1] [%] | inhibition of growth at 0.1 µM [2] [%] | inhibition of growth at 10 µM [3] [%] | IC50 [4] [µM] | IC50 [5] [µM] | IC50 [6] [µM] | IC50 [7] [µM] |
| --- | --- | --- | --- | --- | --- | --- | --- |
| CC1(C)C=Cc2c(ccc(C(=O)Cc3ccccc3)c2O)O1 | 7.8 | 3.9 | 15.1 |  |  |  |  |
| COc1c(C(=O)Cc2ccc3c(c2)OCCO3)ccc2c1C=CC(C)(C)O2 | 6.5 | 3.5 | 28.1 |  |  |  |  |
| COc1cc(CC(=O)c2ccc3c(c2OC)C=CC(C)(C)O3)cc(OC)c1OC | 27.4 | 9.6 | 58.3 | 5.08 | 7.2 | 0.63 | 6.15 |
| COc1ccc(CC(=O)c2ccc3c(c2OC)CCC(C)(C)O3)cc1OC | 12.4 | 7.2 | 49.3 | 7.86 | 12.6 | 0.15 | 7.2 |
| CC(C)c1cc(C(=O)N2Cc3ccc(CN4CCN(C)CC4)cc3C2)c(O)cc1O [ONALESPIB] | 96.8 | 94.8 | 95.7 | 0.29 | 0.37 | 0.02 | 0.44 |
| COc1cc(CC(=O)c2ccc3c(c2OC)CCC(C)(C)O3)cc(OC)c1OC | 30.6 | 11 | 67.5 | 5.22 | 5.72 | 0.28 | 5.33 |
| COc1ccc(C(Cc2ccccc2)C(=O)c2ccc3c(c2OCc2ccccc2)C=CC(C)(C)O3)cc1OC (stereo not drawn) | 2.5 | 2.1 | 9.9 |  |  |  |  |
| COc1c(C(=O)Cc2ccccc2)ccc2c1C=CC(C)(C)O2 | 9.3 | 5.6 | 11.3 |  |  |  |  |
| COc1ccc(CC(=O)c2ccc3c(c2O)C=CC(C)(C)O3)cc1 | 7.1 | 6.1 | 16.1 |  |  |  |  |
| COc1c(C(=O)C(C)c2ccccc2)ccc2c1C=CC(C)(C)O2 (stereo not drawn) | 6.5 | 4.5 | 15.5 |  |  |  |  |
| COc1cc(/C=C/C(=O)c2ccc3c(c2O)C=CC(C)(C)O3)cc(OC)c1OC | 8.7 | 3.8 | 12.3 |  |  |  |  |
| COc1ccc(CC(=O)c2ccc3c(c2OC)C=CC(C)(C)O3)cc1 | 7.3 | 3.6 | 10.6 |  |  |  |  |
| COc1cc(CC(=O)c2ccc3c(c2O)C=CC(C)(C)O3)cc(OC)c1OC | 19.7 | 9.7 | 49 | 11.2 | 12 | 0.43 | 13.1 |
| COc1ccc(CC(=O)c2ccc3c(c2OC(C)=O)C=CC(C)(C)O3)cc1OC | 6.2 | 4.1 | 19.5 |  |  |  |  |
| COc1cc2c(cc1OC)[C@@H]1C(=O)c3ccc4c(c3O[C@@H]1CO2)C=CC(C)(C)O4 [DEGUELIN] | 28.5 | 9.9 | 65.3 | 8.17 | 5.67 | 1.63 | 6.05 |
| COc1cc(CC(=O)c2ccc3c(c2OC)C=CC(C)(C)O3)cc(OC)c1 | 10.2 | 7.1 | 40.1 |  |  |  |  |
| COc1ccc(CCC(=O)c2ccc3c(c2O)C=CC(C)(C)O3)cc1OC | 8.5 | 3.6 | 30.1 |  |  |  |  |
| COc1ccc(CC(O)c2ccc3c(c2OC)C=CC(C)(C)O3)cc1OC (stereo not drawn) | 10.8 | 6.5 | 19.8 |  |  |  |  |
| COc1ccc(OC)c(CC(=O)c2ccc3c(c2OC)C=CC(C)(C)O3)c1 | 10.4 | 4.7 | 38.2 |  |  |  |  |
| CC1(C)C=Cc2c(ccc(C(=O)Cc3ccc(Cl)c(Cl)c3)c2O)O1 | 9.1 | 8.3 | 11.5 |  |  |  |  |
| COc1ccc(/C=C/C(=O)c2ccc3c(c2O)C=CC(C)(C)O3)cc1OC | 6.4 | 5.3 | 10.7 |  |  |  |  |
| COc1ccc(C(C)C(=O)c2ccc3c(c2OC)C=CC(C)(C)O3)cc1 (stereo not drawn) | 10.8 | 7.1 | 13.3 |  |  |  |  |
| COc1ccc(/C=C/c2ccc3c(c2OC)C=CC(C)(C)O3)cc1OC | 8.6 | 5.2 | 14.4 |  |  |  |  |
| COc1ccc(CC(=O)c2ccc3c(c2O)C=CC(C)(C)O3)cc1OC | 8.2 | 4.8 | 45.3 |  |  |  |  |
| COc1ccc(CC(=O)c2ccc3c(c2OC)C=CC(C)(C)O3)cc1OC | 10.7 | 5.1 | 47.3 | 6.88 | 11.8 | 0.09 | 6 |
